# Compound activity deposited in PubChem BioAssay by several laboratories.
# PKA-R1A activ: PKA-R1A complex activation; activation, % at 11.4 µM; PKA-R1A dissociation, Cy5-IP20 fluorescence polarization; scaled: DMSO 0%, 113 µM cGMP 100%; AID 504707; actives 0.083% (n = 340,000); P00514+P68181;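 active = percent activation above the mean of all tested compounds plus 3 SD, cut at about 19% in these data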;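 also: higher means more PKAc released from R1A so a rise in polarization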
# PKA-R2B activ: activators of human PKA-R2B complex; PKA-R2B holoenzyme dissociation, Cy5-IP20 fluorescence polarization; R2B truncated from residue 108, S112A mutant; 0% DMSO only, 100% 113 µM cGMP; activation, % at 11.4 µM; actives 0.079% (n = 340,000);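 active = activation above a cutoff set at the mean over all compounds plus 3 SD, cut at about 18% in these data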;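 also: higher means more holoenzyme dissociation and a rise in polarization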
# Target sequence (P31323 whole entry, looked up, other chains not shown, the tested form may be a part): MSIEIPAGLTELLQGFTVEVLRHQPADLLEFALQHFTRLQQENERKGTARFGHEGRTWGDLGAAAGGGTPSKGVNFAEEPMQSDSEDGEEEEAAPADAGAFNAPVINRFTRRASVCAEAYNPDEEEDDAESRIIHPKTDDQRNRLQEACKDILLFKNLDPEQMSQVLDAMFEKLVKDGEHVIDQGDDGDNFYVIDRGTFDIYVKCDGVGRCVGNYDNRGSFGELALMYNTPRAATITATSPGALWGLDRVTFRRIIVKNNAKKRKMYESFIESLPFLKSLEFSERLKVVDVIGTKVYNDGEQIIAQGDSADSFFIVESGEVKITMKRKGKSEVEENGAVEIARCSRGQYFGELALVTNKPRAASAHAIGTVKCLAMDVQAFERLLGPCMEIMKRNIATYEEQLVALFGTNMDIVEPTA
# Vif imaging: HIV Vif inhibition. actives 0.35% (n = 340,000). HEK293T cells, Vif self-association by quenched fluorescence, imaging, 24 h. inhibition, % at 7.49 µM; in the data active = inhibition above about 50%, passing the limit was not always enough; inconclusive = no clear call, values can overlap the other calls; inactive = below about 31%
# SR-BI HDL uptake: mouse SR-BI HDL lipid transfer inhibition | ldlA[mSR-BI] CHO cells, DiI-HDL uptake fluorescence, 3 h | Q61009 | actives 0.96% (n = 320,000) | inhibition, % at 12.5 µM;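 active = mean replicate inhibition of at least 70% and a set share of replicates each scoring 70 or more; inconclusive = meets just one of the two criteria; inactive = fails both criteria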
# SR-BI DiI-HDL act: enhances SR-BI lipid uptake from DiI-HDL; activation, % at 12.5 µM; CHO ldlA[mSR-BI] cells, DiI-HDL uptake fluorescence, 3 h; 100 = double the neutral-control signal; actives 0.096% (n = 320,000);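 active = mean replicate activation of at least 60% and every replicate at or above 60%; inconclusive = mean or all-replicate condition met, but not both; inactive = mean below 60% and not all replicates reaching 60%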
#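 System: LDL receptor-deficient CHO ldlA cells overexpressing murine SR-BI | Timing: 3 h uptake period with compound, 37 °C | Medium: HEPES-buffered (25 mM, pH 7.4) F12 plus 0.5% BSA | Dosing: Single-point compound dose | Signal: Bottom-read fluorescence, 550/595 nm | Read-out: Retained DiI signal reflecting DiI-HDL uptake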
# DiI quench: counter-screen for SR-BI lipid transfer inhibitors: DiI fluorescence quenchers; AC50, µM (highest dose often 35 µM); AID 540326; shares compounds with SR-BI HDL uptake; cell-free DiI-HDL fluorescence quenching, 30 min; actives 20% (n = 470);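 active = quenching, a falling signal, with AC50 below a set limit tied to the top valid dose, actives reach about 32 µM in these data; inconclusive = no clear call, values can overlap the other calls; inactive = rising signal, and the rest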
# R2B FP artifact: FP assay interference, PKA-R2B counter-screen; shares compounds with PKA-R2B activ; FP artifact counterscreen, fluorescence polarization; activation, % at 11.4 µM; actives 6% (n = 270); AID 504796; in the data active = activation above about 20%;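 also: Cy5 labelled IP20 peptide probe with compound but no PKA protein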
# PKA-R2B act conf: confirmation of human PKA-R2B complex activators | AID 504797 | actives 9% (n = 270) | activation, % at 11.4 µM | shares compounds with PKA-R2B activ | fluorescence polarization, activation; in the data active = activation above about 19%
# Target sequence (P31323 whole entry, looked up): as the sequence (P31323 whole entry, looked up, other chains not shown, the tested form may be a part) above
# Numbers stand for hits; - = inactive; ? = inconclusive; . = no result shown. The list is not random: actives were taken first. Their share in the collection is about 1.4%.
SMILES,PKA-R1A activ,PKA-R2B activ,Vif imaging,SR-BI HDL uptake,SR-BI DiI-HDL act,DiI quench,others
O=C(c1ccco1)N1CCN(C(=O)c2ccc(CS(=O)c3ccc(Cl)cc3)o2)CC1 (centres undefined),-,19,-,-,-,.,R2B FP artifact=-;PKA-R2B act conf=-
CCOc1ccc(NC(=O)c2ccc3c(c2)N(Cc2ccc(F)cc2)C(=O)CS3=O)cc1 (centres undefined),-,-,-,-,-,.,
COc1ccc(C2c3sc(=O)[nH]c3SC3C4CCC(C4)C23)cc1OC (centres undefined),-,-,-,?,-,-,
CN(C)S(=O)(=O)c1ccc(NC(=O)CNc2cc(S(=O)(=O)N3CCCC3)ccc2OCC(F)(F)F)cc1,-,-,-,-,-,.,
Cc1cccc2c1-c1sc(C(=O)Nc3nccs3)cc1CO2,-,-,-,-,-,.,
COC(=O)c1cc(S(=O)(=O)N2CCCCC2)c[nH]1,-,-,-,-,-,.,
NC(c1csc(Nc2ccccn2)n1)c1ccccc1Cl (centres undefined),.,.,-,.,.,.,
CCOC(=O)N1CCN(C(=O)COC(=O)c2ccc(N(C)C)cc2)CC1,-,-,-,-,-,.,
CC(=O)Nc1ccc(S(=O)(=O)Nc2cc(C)c(-n3nc4ccccc4n3)cc2O)cc1,-,-,.,93,-,9.6µM,
Cc1cc(C)cc(NC(=O)C2C3C=CC4(O3)C2C(=O)N(CCCN(C)C)C4C(=O)NC2CCCC(C)C2C)c1 (centres undefined),-,-,-,-,-,.,
O=C(Nc1ccc(C(=O)O)cc1)/C(=C\c1ccco1)NC(=O)c1ccc(Br)cc1,-,24,-,.,.,.,R2B FP artifact=-;PKA-R2B act conf=-
Cc1ccc(-n2c(C)nc3c(cnn3-c3ccccc3Cl)c2=O)cc1C,-,-,-,-,-,.,
CCOc1ccc(NC(=O)CN2CCN(CC(=O)Nc3ccc(N(C)C)cc3)CC2)cc1,-,-,-,86,-,-,
Cc1c(Cl)c(C(=O)NC2C3CC4CC(C3)CC2C4)nn1C (centres undefined),-,20,-,-,-,.,R2B FP artifact=-;PKA-R2B act conf=-
Cc1cc(C)nc(N2CCC(C(=O)N3CCN(c4cc(Cl)ccc4C)CC3)CC2)n1,-,-,-,102,-,-,
Cc1ccc(NC(=O)c2cc(C)nc3ccccc23)cc1,-,-,-,-,-,.,
C=C(CN(C)C)C(=O)c1ccc(OC2OC(COC(C)=O)C(OC(C)=O)C(OC(C)=O)C2OC(C)=O)cc1 (centres undefined),-,-,-,94,-,-,
Cc1ccc(OCc2cc(C(=O)N3CCCC(O)C3)no2)cn1 (centres undefined),-,-,-,-,-,-,
CCCNC(=O)N(C)C[C@H]1Oc2cc(Br)ccc2S(=O)(=O)N([C@@H](C)CO)C[C@@H]1C,-,-,-,.,.,.,
COc1cccc(C(=O)NC(=S)Nc2ccccc2N2CCCCC2)c1,-,-,-,-,-,.,
O=C(NCc1ccccc1)c1nnc(CS(=O)(=O)c2ccccc2)o1,-,-,-,-,-,.,
O=C(Nc1ccccc1)C1=C(N2CCOCC2)/C(=C/c2cccnc2)CC1,-,-,-,-,-,.,
Cc1cccc(-n2c(SCC(=O)N(C)C3CCS(=O)(=O)C3)nc3ccccc3c2=O)c1C (centres undefined),-,-,-,-,-,.,
CC(=O)N1CCN(c2ccc(NC(=O)C(C)Oc3ccc(Cl)cc3Cl)cc2)CC1 (centres undefined),-,19,-,-,-,.,R2B FP artifact=-;PKA-R2B act conf=-
N#CCCN(C(=O)COC(=O)CCc1c[nH]c2ccccc12)c1ccc(F)cc1,-,-,-,-,-,-,
SMILES,PKA-R1A activ,PKA-R2B activ,Vif imaging,SR-BI HDL uptake,SR-BI DiI-HDL act,DiI quench,others
O=c1c2c([N+](=O)[O-])cc([N+](=O)[O-])cc2sn1Cc1ccccc1,-,-,-,-,-,.,
CC1(c2ccccc2)NC(=O)N(CC(=O)NCC2CCCO2)C1=O (centres undefined),-,-,-,-,-,.,
OCC[C@@H]1C[C@H](O)[C@@H](O)[C@]2(OCc3ccc4ccccc4c32)O1,-,-,.,.,.,.,
COC(=O)C1C(=O)c2c([nH]c(C(=O)OC3CCCC3C)c2C)CC1C (centres undefined),-,-,-,-,-,-,
COc1ccc(CCN(Cc2nc3ccccc3c(=O)[nH]2)C(=O)C2CC2)cc1,-,19,-,-,-,.,R2B FP artifact=-;PKA-R2B act conf=-
Clc1ccc(-c2cc(-c3nnc4n3CCCCC4)c3ccccc3n2)cc1,-,-,-,82.9,-,-,
COC(=O)[C@@]1(Cc2ccc(F)cc2)[C@H]2c3cc(C(=O)N4CCCC4)n(CCCNc4ncc(C(F)(F)F)cc4Cl)c3C[C@H]2CN1C(=O)c1ccccc1,-,-,-,-,-,-,
O=C(C[n+]1cc(Br)cc2ccccc21)c1ccccc1,-,-,55,-,-,.,
COC(CNC(=O)CNC(=S)N(Cc1ccccc1)Cc1cccnc1)OC,-,-,-,-,-,.,
Cc1nc(C)c(C(=O)N(c2ccc(F)cc2)C(C(=O)NCC2CCCO2)c2ccccc2)s1 (centres undefined),-,20,-,-,-,.,R2B FP artifact=-;PKA-R2B act conf=-
CC(C)(C)N(Cc1ccccc1)C(=O)COC(=O)CN1C(=O)NC2(CCCC2)C1=O,-,-,.,76,-,-,
O=C(COC(=O)COc1ccc(Cl)cc1)Nc1ccc2c(c1)OCCO2,-,19,-,-,-,.,R2B FP artifact=-;PKA-R2B act conf=-
CS(=O)(=O)N1CCc2cc(-c3csc(NC(=O)Cc4ccccc4)n3)ccc21,-,-,-,?,-,-,
Cc1ccccc1NC(=O)CCS(=O)(=O)c1ccc(Br)s1,-,19,-,.,.,.,R2B FP artifact=-;PKA-R2B act conf=-
Cc1ccc(NC(=O)c2cc(S(=O)(=O)N3CCOCC3)c(Br)s2)cc1,-,-,-,?,-,-,
CCC[C@@H]1Cc2ccccc2N1C(C)=O,-,20,-,-,-,.,R2B FP artifact=-;PKA-R2B act conf=-
O=[N+]([O-])c1ccccc1/C=N\N1CCN(Cc2ccccc2Cl)CC1,-,-,-,-,-,.,
CCNc1nc(Cl)nc(-c2cn(-c3ccccc3)c3ccccc23)n1,-,-,-,72.1,-,-,
Cc1ccc(NC(=O)c2cc(CC(C)C)nc3ccccc23)cc1,-,-,-,-,-,.,
COc1cccc(C(C)(O)c2nc(-c3cnc4ccccc4c3)cs2)c1 (centres undefined),.,.,-,.,.,.,
O=C(Nc1ccc(-c2nc3ccccc3o2)cc1)c1cc(-n2cnnc2)ccc1Cl,-,-,-,?,-,-,
CCN1CCCC1CN(Cc1cc2cc(C)ccc2[nH]c1=O)C(=O)Nc1ccccc1OC (centres undefined),-,19,-,.,.,.,R2B FP artifact=-;PKA-R2B act conf=-
Cc1ccc(C)c(NC(=O)c2ccc3c(c2)N(Cc2ccc(F)cc2)C(=O)CS3=O)c1 (centres undefined),-,-,-,-,-,-,
CC(=O)Nc1ccc(NC(=O)c2nc(S(=O)(=O)Cc3ccccc3)ncc2Cl)cc1,-,-,-,-,-,.,
O=C1Nc2ccccc2/C1=C/c1cnc(-c2ccccc2)[nH]1,-,19,-,-,-,.,R2B FP artifact=-;PKA-R2B act conf=-
